Experimental data taken from ChEMBL document CHEMBL5108008, “Drug screening approach against mycobacterial fatty acyl-AMP ligase FAAL32 renews the interest of the salicylanilide pharmacophore in the fight against tuberculosis” (Bioorg Med Chem, 2022).
Converted amounts (≈) assume the structure as drawn. Counter-ions that a name gives are not always drawn.

Experiments:
[1] = system: Mycobacterium tuberculosis; assay: Antimicrobial activity against Mycobacterium tuberculosis H37Rv incubated for 24 hrs and measured by MTT assay; type: functional
In short: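 Pellicle-grown Mtb bacilli were vortexed with glass beads, clumps removed by slow spin, and set to A600 0.1 in 7H9/0.2% glycerol. 2 µL compound in DMSO (1 mM, or 2-fold serial dilutions) went into 100 µL broth with 100 µL bacteria. Plates ran 6 d at 37 °C, then MTT (1 mg/mL) for 24 h, SDS solubilisation and A570. MIC was the lowest concentration inhibiting growth versus the untreated control.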

[2] = biological target: T1, Long-chain-fatty-acid--AMP ligase FadD32 (Mycobacterium tuberculosis (strain ATCC 25618 / H37Rv)) (UniProt O53580); assay: Binding affinity to Mycobacterium tuberculosis FAAL32 assessed as change in melting temperature at 2.5 uM by NanoDSF assay
T1 sequence (whole entry): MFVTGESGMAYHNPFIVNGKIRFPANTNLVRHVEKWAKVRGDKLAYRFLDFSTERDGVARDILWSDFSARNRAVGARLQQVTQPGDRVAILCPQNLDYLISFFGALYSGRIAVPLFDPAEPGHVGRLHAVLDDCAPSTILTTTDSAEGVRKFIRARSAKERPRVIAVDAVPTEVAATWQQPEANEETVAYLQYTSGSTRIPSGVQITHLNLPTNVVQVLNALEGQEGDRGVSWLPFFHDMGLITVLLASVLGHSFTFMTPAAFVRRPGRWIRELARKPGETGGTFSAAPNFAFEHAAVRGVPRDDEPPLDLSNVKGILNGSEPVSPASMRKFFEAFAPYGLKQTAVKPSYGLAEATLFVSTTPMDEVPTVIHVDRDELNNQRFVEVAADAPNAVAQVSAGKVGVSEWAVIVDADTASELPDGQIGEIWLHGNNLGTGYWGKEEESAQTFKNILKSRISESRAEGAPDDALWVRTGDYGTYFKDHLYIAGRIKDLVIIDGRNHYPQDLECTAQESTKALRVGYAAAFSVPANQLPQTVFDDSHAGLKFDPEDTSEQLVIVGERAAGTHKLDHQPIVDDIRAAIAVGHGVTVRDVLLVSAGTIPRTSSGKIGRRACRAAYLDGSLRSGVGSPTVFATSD
In short: (§1)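 nanoDSF used 0.5 µM purified FAAL32 with ligand at 0.5–10 µM in 50 mM HEPES pH 7.5, 500 mM NaCl, 5% DMSO. Samples sat 5 min at RT, then were heated 20–70 °C at 1 °C/min. Tm came from the F350/F330 fluorescence ratio; the DMSO-only protein was the reference.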

[3] = biological target: T2, Long-chain-fatty-acid--AMP ligase FadD32 (Mycobacterium tuberculosis (strain ATCC 25618 / H37Rv), UniProt O53580); assay: Inhibition of Mycobacterium tuberculosis FAAL32 using AMPC12 as substrate incubated for 50 mins and measured by spectrophotometric assay
T2 sequence (O53580 whole entry): T1 sequence (whole entry)
In short: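 Purified Mtb FAAL32 was run with lauric acid and ATP in HEPES pH 7.5, MgCl2, DTT and detergent. Pyrophosphatase coupling converted released PPi to Pi, read after 50 min as A630 with a phosphate colour reagent against a Pi calibration curve. Compounds (final 0.5–66 µM, DMSO) were added before the enzyme. IC50 came from a sigmoidal fit of percent inhibition.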

[4] = biological target: T1, Long-chain-fatty-acid--AMP ligase FadD32 (Mycobacterium tuberculosis (strain ATCC 25618 / H37Rv)); assay: Binding affinity to Mycobacterium tuberculosis FAAL32 assessed as change in melting temperature at 5 uM by NanoDSF assay; in short: as §1

O=C(Nc1ccc(Oc2ccc(Cl)cc2)c(Cl)c1)c1cc(I)cc(I)c1O [RAFOXANIDE]
MIC [1]: 0.08 µM (≈ 0.0501 µg/mL) | ΔTm [2]: 2.7 °C

Cc1cc(C(C#N)c2ccc(Cl)cc2)c(Cl)cc1NC(=O)c1cc(I)cc(I)c1O (stereo unspecified) [CLOSANTEL]
IC50 [3]: 7.7 µM | MIC [1]: 0.08 µM (≈ 0.053 µg/mL) | ΔTm [4]: 2.7 °C

VERTEPORFIN
MIC [1]: > 1 µM

NNC(=O)c1ccncc1 [ISONIAZID]
MIC [1]: 0.6 µM (≈ 0.0823 µg/mL)

CC(C)(O)c1ccccc1CC[C@@H](SCC1(CC(=O)O)CC1)c1cccc(/C=C/c2ccc3ccc(Cl)cc3n2)c1 [MONTELUKAST]
MIC [1]: > 1 µM

Oc1c(Cl)cc(Cl)c(Cl)c1Cc1c(O)c(Cl)cc(Cl)c1Cl [HEXACHLOROPHENE]
MIC [1]: 0.08 µM (≈ 0.0326 µg/mL)

CC(=O)Oc1ccccc1C(=O)Nc1ncc([N+](=O)[O-])s1 [NITAZOXANIDE]
MIC [1]: 10 µM (≈ 3.07 µg/mL)

O=C(Nc1cc(Cl)cc(Cl)c1O)c1c(O)c(Cl)cc(Cl)c1Cl [OXYCLOZANIDE]
MIC [1]: 0.32 µM (≈ 0.128 µg/mL)

O=C(Nc1ccc([N+](=O)[O-])cc1Cl)c1cc(Cl)ccc1O [NICLOSAMIDE]
MIC [1]: < 0.4 µM

CCCCCCCCCCCCCCCC[N+](C)(C)CCN(Cc1ccc(OC)cc1)c1ncccn1 [THONZONIUM BROMIDE]
MIC [1]: > 1 µM

O=C(O)c1cn(C2CC2)c2cc(N3CCNCC3)c(F)cc2c1=O [CIPROFLOXACIN]
MIC [1]: 1.25 µM (≈ 0.414 µg/mL)

Clc1ccc(COC(Cn2ccnc2)c2ccc(Cl)cc2Cl)c(Cl)c1 (stereo unspecified) [MICONAZOLE]
MIC [1]: > 1 µM

CCCCC(CC)CNC(=N)NC(=N)NCCCCCCNC(=N)NC(=N)NCC(CC)CCCC (stereo unspecified) [ALEXIDINE DIHYDROCHLORIDE]
MIC [1]: > 1 µM
